{"source": "ChEMBL document CHEMBL4706489", "about": "“Hydrogen sulfide releasing oridonin derivatives induce apoptosis through extrinsic and intrinsic pathways” (Eur J Med Chem, 2020)", "key": {"[1]": {"assay": "Selectivity ratio of IC50 for cytotoxicity against human L02 cells to IC50 for antiproliferative activity against human HepG2 cells", "type": "toxicity, cell-based", "details": "read-out: Ratio IC50"}, "[2]": {"assay": "Selectivity ratio of IC50 for cytotoxicity against human PBMC cells to IC50 for antiproliferative activity against human HepG2 cells", "type": "toxicity, cell-based", "details": "read-out: Ratio IC50"}, "K562 [3]": {"tested_on": "K562", "assay": "Induction of cell cycle arrest in human K562 cells assessed as accumulation at G1 phase at 1 uM after 48 hrs by propidium iodide staining based flow cytometric analysis (reference value: 43.24 to 43.37%)", "type": "functional"}, "K562 [4]": {"tested_on": "K562", "assay": "Induction of cell cycle arrest in human K562 cells assessed as accumulation at S phase at 1 uM after 48 hrs by propidium iodide staining based flow cytometric analysis (reference value: 44.73 to 45.96%)", "type": "functional"}, "K562 [5]": {"tested_on": "K562", "assay": "Induction of cell cycle arrest in human K562 cells assessed as accumulation at G1 phase at 2 uM after 48 hrs by propidium iodide staining based flow cytometric analysis (reference value: 43.24 to 43.37%)", "type": "functional"}, "HepG2 [6]": {"tested_on": "HepG2", "assay": "Induction of cell cycle arrest in human HepG2 cells assessed as accumulation at G2 phase at 0.5 uM after 48 hrs by propidium iodide staining based flow cytometric analysis (reference value: 16.48 to 16.97%)", "type": "functional", "summary_of_the_method": "(§1)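 HepG2 cells were treated with 0, 0.50, 1.0 or 2.0 test agent for 48 h. Cells were washed in cold PBS and fixed in 70% ethanol at −20 °C overnight. DNA-content distribution was measured by flow cytometry. Mean ± SD, three independent experiments.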"}, "HepG2 [7]": {"tested_on": "HepG2", "assay": "Induction of cell cycle arrest in human HepG2 cells assessed as accumulation at G1 phase at 1 uM after 48 hrs by propidium iodide staining based flow cytometric analysis (reference value: 49.46 to 50.3%)", "type": "functional", "summary_of_the_method": "as §1"}, "HepG2 [8]": {"tested_on": "HepG2", "assay": "Induction of cell cycle arrest in human HepG2 cells assessed as accumulation at G2 phase at 1 uM after 48 hrs by propidium iodide staining based flow cytometric analysis (reference value: 16.48 to 16.97%)", "type": "functional", "summary_of_the_method": "as §1"}, "HepG2 [9]": {"tested_on": "HepG2", "assay": "Induction of cell cycle arrest in human HepG2 cells assessed as accumulation at G1 phase at 2 uM after 48 hrs by propidium iodide staining based flow cytometric analysis (reference value: 49.46 to 50.3%)", "type": "functional", "summary_of_the_method": "as §1"}, "K562 [10]": {"tested_on": "K562", "assay": "Induction of apoptosis in human K562 cells assessed as viable cells at 0.5 uM after 48 hrs by annexin V FITC and propidium iodide staining based flow cytometric analysis (reference value: 96.76%)", "type": "functional", "details": "read-out: Activity"}, "K562 [11]": {"tested_on": "K562", "assay": "Induction of apoptosis in human K562 cells assessed as late apoptotic cells at 0.5 uM after 48 hrs by annexin V FITC and propidium iodide staining based flow cytometric analysis (reference value: 0.42%)", "type": "functional"}, "K562 [12]": {"tested_on": "K562", "assay": "Induction of apoptosis in human K562 cells assessed as early apoptotic cells at 1 uM after 48 hrs by annexin V FITC and propidium iodide staining based flow cytometric analysis (reference value: 2.13%)", "type": "functional"}, "K562 [13]": {"tested_on": "K562", "assay": "Induction of apoptosis in human K562 cells assessed as viable cells at 2 uM after 48 hrs by annexin V FITC and propidium iodide staining based flow cytometric analysis (reference value: 96.76%)", "type": "functional", "details": "read-out: Activity"}, "HepG2 [14]": {"tested_on": "HepG2", "assay": "Induction of apoptosis in human HepG2 cells assessed as viable cells at 0.5 uM after 48 hrs by annexin V FITC and propidium iodide staining based flow cytometric analysis (reference value: 93.5%)", "type": "functional", "details": "read-out: Activity"}, "HepG2 [15]": {"tested_on": "HepG2", "assay": "Induction of apoptosis in human HepG2 cells assessed as early apoptotic cells at 0.5 uM after 48 hrs by annexin V FITC and propidium iodide staining based flow cytometric analysis (reference value: 2.89%)", "type": "functional"}, "HepG2 [16]": {"tested_on": "HepG2", "assay": "Induction of apoptosis in human HepG2 cells assessed as late apoptotic cells at 0.5 uM after 48 hrs by annexin V FITC and propidium iodide staining based flow cytometric analysis (reference value: 3.17%)", "type": "functional"}, "HepG2 [17]": {"tested_on": "HepG2", "assay": "Induction of apoptosis in human HepG2 cells assessed as necrotic cells at 0.5 uM after 48 hrs by annexin V FITC and propidium iodide staining based flow cytometric analysis (reference value: 0.89%)", "type": "functional"}, "HepG2 [18]": {"tested_on": "HepG2", "assay": "Induction of apoptosis in human HepG2 cells assessed as viable cells at 1 uM after 48 hrs by annexin V FITC and propidium iodide staining based flow cytometric analysis (reference value: 93.5%)", "type": "functional", "details": "read-out: Activity"}, "HepG2 [19]": {"tested_on": "HepG2", "assay": "Induction of apoptosis in human HepG2 cells assessed as late apoptotic cells at 1 uM after 48 hrs by annexin V FITC and propidium iodide staining based flow cytometric analysis (reference value: 3.17%)", "type": "functional"}, "HepG2 [20]": {"tested_on": "HepG2", "assay": "Induction of apoptosis in human HepG2 cells assessed as necrotic cells at 1 uM after 48 hrs by annexin V FITC and propidium iodide staining based flow cytometric analysis (reference value: 0.89%)", "type": "functional"}, "HepG2 [21]": {"tested_on": "HepG2", "assay": "Induction of apoptosis in human HepG2 cells assessed as early apoptotic cells at 2 uM after 48 hrs by annexin V FITC and propidium iodide staining based flow cytometric analysis (reference value: 2.89%)", "type": "functional"}, "HepG2 [22]": {"tested_on": "HepG2", "assay": "Induction of apoptosis in human HepG2 cells assessed as late apoptotic cells at 2 uM after 48 hrs by annexin V FITC and propidium iodide staining based flow cytometric analysis (reference value: 3.17%)", "type": "functional"}, "HepG2 [23]": {"tested_on": "HepG2", "assay": "Induction of mitochondrial membrane potential loss in human HepG2 cells after 48 hrs by JC1 staining based flow cytometric analysis", "type": "functional, cell-based", "details": "dose 0.5-2 µM", "summary_of_the_method": "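K562 and HepG2 cells in 6-well plates were exposed for 48 h at 0, 0.50, 1.0 and 2.0 µM, with DMSO vehicle control. After trypsinization, cells were stained with JC-1 (0.5 mg/mL) at 37 °C in darkness for 30 min, then washed with PBS. Membrane potential was read by flow cytometry. Mean ± SD, three independent experiments.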"}, "K562 [24]": {"tested_on": "K562", "assay": "Induction of apoptosis in human K562 cells assessed as down regulation of procaspase-3 at 1 uM after 24 hrs by chemiluminescence based apoptosis array method", "type": "functional, cell-based", "summary_of_the_method": "(§2)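 K562 cells were treated with 1 test agent for 24 h. Diluted total-cell lysates were applied to a human apoptosis antibody array covering 35 apoptosis-related proteins for 24 h. Unbound protein was washed off, and arrays were probed with a biotinylated detection antibody for 1 h. Relative expression was read from chemiluminescent signal by digital imaging.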"}, "K562 [25]": {"tested_on": "K562", "assay": "Induction of apoptosis in human K562 cells assessed as increase in cleaved caspase-3 at 1 uM after 24 hrs by chemiluminescence based apoptosis array method", "type": "functional, cell-based", "summary_of_the_method": "as §2"}, "[26]": {"assay": "Cytotoxicity against human PBMC cells assessed as cell viability after 72 hrs by MTT assay"}, "MCF7": {"tested_on": "MCF7", "assay": "Antiproliferative activity against human MCF7 cells assessed as reduction in cell viability after 72 hrs by MTT assay", "details": "MCF7, 72 h"}, "K562 [27]": {"tested_on": "K562", "assay": "Antiproliferative activity against human K562 cells assessed as reduction in cell viability after 72 hrs by MTT assay", "details": "K562, 72 h"}}, "note": "Activity calls are given as the source filed them. No cut-off for these calls is given here."}
{"smiles": "C=C1C(=O)[C@]23[C@H](OC(=O)CCC(=O)OCCCCCCOc4ccc(-c5cc(=S)ss5)cc4)[C@H]1CC[C@H]2[C@@]12CO[C@@]3(O)[C@@H](O)[C@@H]1C(C)(C)CC[C@@H]2OC(C)=O", "values": [{"measurement": "selectivity ratio", "setting": "[1]", "value": 20}, {"measurement": "selectivity ratio", "setting": "[2]", "value": 20}, {"measurement": "Activity", "setting": "K562 [3]", "value": 34.14, "unit": "%"}, {"measurement": "Activity", "setting": "K562 [4]", "value": 55.54, "unit": "%"}, {"measurement": "Activity", "setting": "K562 [5]", "value": 29.97, "unit": "%"}, {"measurement": "Activity", "setting": "HepG2 [6]", "value": 13.24, "unit": "%"}, {"measurement": "Activity", "setting": "HepG2 [7]", "value": 61.39, "unit": "%"}, {"measurement": "Activity", "setting": "HepG2 [8]", "value": 11.5, "unit": "%"}, {"measurement": "Activity", "setting": "HepG2 [9]", "value": 65.1, "unit": "%"}, {"measurement": "viability at 0.5 µM", "setting": "K562 [10]", "value": 87, "unit": "%"}, {"measurement": "Activity", "setting": "K562 [11]", "value": 4.77, "unit": "%"}, {"measurement": "Activity", "setting": "K562 [12]", "value": 11.39, "unit": "%"}, {"measurement": "viability at 2 µM", "setting": "K562 [13]", "value": 47.4, "unit": "%"}, {"measurement": "viability at 0.5 µM", "setting": "HepG2 [14]", "value": 76.7, "unit": "%"}, {"measurement": "Activity", "setting": "HepG2 [15]", "value": 10.52, "unit": "%"}, {"measurement": "Activity", "setting": "HepG2 [16]", "value": 10.09, "unit": "%"}, {"measurement": "Activity", "setting": "HepG2 [17]", "value": 2.7, "unit": "%"}, {"measurement": "viability at 1 µM", "setting": "HepG2 [18]", "value": 60.5, "unit": "%"}, {"measurement": "Activity", "setting": "HepG2 [19]", "value": 12.72, "unit": "%"}, {"measurement": "Activity", "setting": "HepG2 [20]", "value": 1.26, "unit": "%"}, {"measurement": "Activity", "setting": "HepG2 [21]", "value": 26.44, "unit": "%"}, {"measurement": "Activity", "setting": "HepG2 [22]", "value": 37.6, "unit": "%"}, {"measurement": "Activity", "setting": "HepG2 [23]", "value": "Dose-dependent effect"}, {"measurement": "Activity", "setting": "K562 [24]", "value": "Active"}, {"measurement": "Activity", "setting": "K562 [25]", "value": "Active"}, {"measurement": "IC50", "setting": "[26]", "value": "> 50", "unit": "µM"}, {"measurement": "IC50", "setting": "MCF7", "value": 16.1, "unit": "µM"}, {"measurement": "IC50", "setting": "K562 [27]", "value": 0.95, "unit": "µM"}]}
